{"source": "ChEMBL document CHEMBL1122442", "about": "“Antifertility agents. 38. Effect of the side chain and its position on the activity of 3,4-diarylchromans” (1983)", "key": {"Rattus norvegicus [1]": {"system": "Rattus norvegicus", "test": "Effective dose for antiimplantation activity in male albino rats at 2 mg/Kg;IN-Inactive", "type": "functional, organism-based", "conditions": "in the assay text read “female” for “male”", "procedure,_shortened": "(§1)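 Colony-bred adult female albino rats (150-170 g) mated with fertile coeval males; suspension in gum acacia given orally on days 1-7 postcoitum; positive only when implants were wholly absent from both uterine horns.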"}, "Rattus norvegicus [2]": {"system": "Rattus norvegicus", "test": "Effective dose for anti-implantation activity in female albino rats at 10 mg/kg; A-Active"}, "Rattus norvegicus [3]": {"species": "Rattus norvegicus", "test": "Effective dose for antiimplantation activity in male albino rats", "type": "functional", "conditions": "in the assay text read “female” for “male”", "procedure,_shortened": "as §1"}, "Rattus norvegicus [4]": {"system": "Rattus norvegicus", "test": "Effective dose for anti-implantation activity in female albino rats at 10 mg/kg; IN-Inactive"}, "[5]": {"molecular_target": "T1, Estrogen receptor (Rattus norvegicus) (UniProt P06211+Q62986)", "test": "Effect on uterine weight gain in immature rats by subcutaneous dose; N-Nil", "type": "functional", "procedure,_shortened": "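Immature rats (25-30 g); dosed subcutaneously once daily for 3 days in 0.2 mL saline/propylene glycol (1:1, v/v); estrogenicity read as uterine weight gain.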"}, "[6]": {"molecular_target": "T1, Estrogen receptor (Rattus norvegicus)", "test": "Relative binding affinity for uterine cytosol 17-beta-estradiol receptor from immature rats; N-Nil", "type": "protein assay", "procedure,_shortened": "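Competitive binding against 17β-estradiol for uterine cytosol receptor from immature Charles Foster rats aged 21-25 days; dextran-coated charcoal removes unbound steroid; expressed as relative binding affinity.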"}, "[7]": {"molecular_target": "T1, Estrogen receptor (Rattus norvegicus)"}, "Rattus norvegicus [8]": {"species": "Rattus norvegicus", "test": "Effective dose for anti-implantation activity in male albino rats; Nil", "type": "functional, organism-based", "conditions": "in the assay text read “female” for “male”", "procedure,_shortened": "as §1"}}, "note": "The source made the active and inactive calls. The rule behind the calls is not given here."}
{"smiles": "COc1ccc2c(c1)OC(C)(C)C(c1ccc(O)cc1)=C2c1ccccc1", "values": [{"measurement": "ED100", "setting": "Rattus norvegicus [1]", "result": "inactive"}, {"measurement": "ED100", "setting": "Rattus norvegicus [2]", "result": "Active"}]}
{"smiles": "COc1ccc2c(c1)OC(C)(C)C(c1ccccc1)=C2c1ccc(OCCN2CCCC2)cc1", "values": [{"measurement": "ED100", "setting": "Rattus norvegicus [3]", "result": 5, "unit": "mg/kg/day"}]}
{"smiles": "COc1ccc2c(c1)OC(C)(C)C(c1ccc(O)cc1)C2c1ccccc1", "note": "(stereo in doubt; 31)", "values": [{"measurement": "ED100", "setting": "Rattus norvegicus [4]", "result": "inactive"}]}
{"smiles": "COc1ccc2c(c1)OC(C)(C)C(c1ccccc1)C2c1ccc(OCCCN2CCCC2)cc1.Cl", "note": "(centres undefined)", "values": [{"measurement": "ED100", "setting": "Rattus norvegicus [3]", "result": 0.3, "unit": "mg/kg/day"}]}
{"smiles": "COc1ccc2c(c1)OC(C)(C)C(c1ccc(O)cc1)C2c1ccccc1", "note": "(stereo in doubt; 33)", "values": [{"measurement": "ED100", "setting": "Rattus norvegicus [3]", "result": 1, "unit": "mg/kg/day"}]}
{"smiles": "COc1ccc2c(c1)OC(C)(C)C(c1ccccc1)C2c1ccc(OCCN2CCCC2)cc1", "note": "(stereo in doubt; 2)", "values": [{"measurement": "Estrogenic effect", "setting": "[5]", "result": "inactive"}]}
{"smiles": "COc1ccc2c(c1)OC(C)(C)C(c1ccccc1)C2c1cccc(OCCN2CCCC2)c1", "note": "(stereo in doubt; 11)", "values": [{"measurement": "ED100", "setting": "Rattus norvegicus [1]", "result": "inactive"}]}
{"smiles": "COc1ccc2c(c1)OC(C)(C)C(c1ccc(OCCN3CCCC3)cc1)=C2c1ccccc1", "values": [{"measurement": "relative binding affinity (RBA)", "setting": "[6]", "result": "inactive"}, {"measurement": "ED100", "setting": "Rattus norvegicus [1]", "result": "inactive"}]}
{"smiles": "COc1ccc2c(c1)OC(C)(C)C(c1ccc(OCCN3CCCC3)cc1)C2c1ccccc1", "note": "(centres undefined)", "values": [{"measurement": "relative binding affinity (RBA)", "setting": "[6]", "result": "inactive"}, {"measurement": "ED100", "setting": "Rattus norvegicus [1]", "result": "inactive"}, {"measurement": "ED100", "setting": "Rattus norvegicus [3]", "result": 2, "unit": "mg/kg/day"}, {"measurement": "Estrogenic effect", "setting": "[7]", "result": 2.2}]}
{"smiles": "COc1ccc2c(c1)OC(C)(C)C(c1ccccc1)=C2c1ccccc1OCCN1CCCC1", "values": [{"measurement": "relative binding affinity (RBA)", "setting": "[6]", "result": "inactive"}, {"measurement": "ED100", "setting": "Rattus norvegicus [4]", "result": "inactive"}]}
{"smiles": "CCN(CC)CCOc1ccc(C2c3ccc(OC)cc3OC(C)(C)C2c2ccccc2)cc1.Cl", "note": "(centres undefined)", "values": [{"measurement": "ED100", "setting": "Rattus norvegicus [3]", "result": 0.3, "unit": "mg/kg/day"}]}
{"smiles": "CC1(C)Oc2cc(O)ccc2C(c2ccc(OCCN3CCCC3)cc2)C1c1ccccc1", "note": "(centres undefined)", "values": [{"measurement": "ED100", "setting": "Rattus norvegicus [3]", "result": 0.25, "unit": "mg/kg/day"}, {"measurement": "Estrogenic effect", "setting": "[7]", "result": 11.8}]}
{"smiles": "COc1ccc2c(c1)OC(C)(C)C(c1ccccc1)C2c1ccc(O)cc1", "note": "(centres undefined)", "values": [{"measurement": "ED100", "setting": "Rattus norvegicus [8]", "result": "inactive"}, {"measurement": "Estrogenic effect", "setting": "[7]", "result": 0.2}]}
{"smiles": "COc1ccc2c(c1)OC(C)(C)C(c1ccccc1)C2c1ccc(OCCN2CCCC2)cc1", "note": "(stereo in doubt; 1) [ORMELOXIFENE]", "values": [{"measurement": "ED100", "setting": "Rattus norvegicus [3]", "result": 0.25, "unit": "mg/kg/day"}]}
{"smiles": "COc1ccc2c(c1)OC(C)(C)C(c1ccccc1)=C2c1cccc(OCCN2CCCC2)c1.Cl", "values": [{"measurement": "ED100", "setting": "Rattus norvegicus [3]", "result": 1, "unit": "mg/kg/day"}]}
{"smiles": "COc1ccc2c(c1)OC(C)(C)C(c1ccccc1)C2c1cccc(OCCN2CCCC2)c1", "note": "(stereo in doubt; 22)", "values": [{"measurement": "ED100", "setting": "Rattus norvegicus [1]", "result": "inactive"}]}
{"smiles": "COc1ccc2c(c1)OC(C)(C)C(c1ccccc1)C2c1ccccc1OCCN1CCCC1", "note": "(centres undefined)", "values": [{"measurement": "relative binding affinity (RBA)", "setting": "[6]", "result": "inactive"}, {"measurement": "ED100", "setting": "Rattus norvegicus [1]", "result": "inactive"}]}
{"smiles": "COc1ccc2c(c1)OC(C)(C)C(c1ccccc1)C2c1ccc(OCCN2CCCC2)cc1", "note": "(stereo in doubt; 1)", "values": [{"measurement": "Estrogenic effect", "setting": "[7]", "result": 0.56}]}
{"smiles": "COc1ccc2c(c1)OC(C)(C)C(c1ccccc1)C2c1ccc(OCCN(C)C)cc1.Cl", "note": "(centres undefined)", "values": [{"measurement": "ED100", "setting": "Rattus norvegicus [3]", "result": 2, "unit": "mg/kg/day"}]}
{"smiles": "COc1ccc2c(c1)OC(C)(C)C(c1ccccc1)C2c1ccc(OCCN2CCCC2)cc1", "note": "(stereo in doubt; 2) [ORMELOXIFENE]", "values": [{"measurement": "ED100", "setting": "Rattus norvegicus [3]", "result": 50, "unit": "mg/kg/day"}]}
